Measurements as given in article PMC8900268 (Journal of medicinal chemistry, 2021).

Tests used:
[1] = system: MOLT-4 cells; assay: MTS cell viability assay in MOLT-4 cells; type: cell-based; conditions: Homo sapiens, MOLT-4, 48 h, read-out: IC50, cell-killing potency in MOLT-4
[2] = system: RS4;11 cells; assay: MTS cell viability assay in RS4; type: cell-based; conditions: for IC50: Homo sapiens, RS4-11, 48 h, read-out: IC50, cell-killing potency in RS4;11; for activity loss (IC50 change) after pre-treatment with VHL-032: RS4;11 cells, 48 h, pre-treatment with VHL-032 (10 μM)
[3] = biological target: BCL-XL (Homo sapiens, UniProt P40337+Q07817); assay: AlphaScreen displacement binding assay, BCL-XL; conditions: displacement of Biotin-Bad
[4] = biological target: BCL-2 (Homo sapiens, UniProt P10415+P40337); assay: AlphaScreen displacement binding assay, BCL-2; conditions: displacement of Biotin-Bim
[5] = biological target: {BCL-2:compound:VCB} ternary complexes (Homo sapiens, UniProt P10415+P40337); assay: NanoBRET ternary complex formation with BCL-2 and VCB in live 293T cells; type: cell-based; conditions: 6 h
In short: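 HEK 293T cells were transfected with 1 μg HaloTag-VHL, 10 ng HiBit-BCL-2 and 10 ng LgBit. After 24 h, 2×10^4 cells/well were placed in phenol-red-free Opti-MEM with 4% FBS ± HaloTag NanoBRET 618 ligand overnight at 37 °C. Serially diluted test compound was added for 6 h, then Nano-Glo substrate. mBRET ratio calculated. Mean ± s.e.m. of two independent experiments in triplicate.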

[6] = biological target: BCL-2:Bim interaction (Homo sapiens, UniProt P10415); assay: Co-immunoprecipitation of Bim with BCL-2 in RS4; type: cell-based; conditions: RS4;11 cells, 12 h, immunoprecipitation with BCL-2
In short: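 RS4;11 cells were treated with test compound for 12 h, ±VHL-032. Lysis in IP buffer with protease/phosphatase inhibitors, then 15000 rpm spin. 1 mg lysate was precleared with mouse IgG and protein A/G agarose for 1 h at 4 °C. IP with 2 μg anti-BCL-2 (or IgG) overnight at 4 °C, then beads for 2 h. After three washes, immunoblotted for Bim. Inputs probed for Bim, BCL-2 and β-actin. Two independent experiments.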

[7] = system: MOLT-4 cells; conditions: ref 10a; cited from earlier work
[8] = system: human platelets; conditions: earlier study; ref 10a; cited from earlier work
[9] = biological target: BCL-XL with VCB (Homo sapiens, UniProt P40337+Q07817); assay: AlphaLISA cell-free ternary complex formation, BCL-XL and VCB; type: biochemical
In short: (§1)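 Recombinant His-tagged BCL-2 or BCL-XL and GST-tagged VHL–elongin B–elongin C–Cul2 (VCB) were each added at 20 nM with a 4× serial dilution of test compound. Buffer: 25 mM HEPES pH 7.5, 100 mM NaCl, 0.1% BSA, 0.005% Tween 20. Incubation 30 min at room temperature, then glutathione donor beads for 15 min and anti-His acceptor beads for 45 min, both in the dark. AlphaLISA luminescence plotted against log concentration.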

[10] = biological target: BCL-2 with VCB (Homo sapiens, UniProt P10415+P40337); assay: AlphaLISA cell-free ternary complex formation, BCL-2 and VCB; type: biochemical
In short: as §1

[11] = biological target: T1, BCL-XL (Homo sapiens, UniProt Q07817); assay: BCL-XL degradation in MOLT-4 cells by western blotting; type: cell-based
In short: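 MOLT-4 cells were exposed to test compound for 16 h across a concentration range. Other arms: 100 nM time course; 100 nM for 16 h, then washout; and pretreatment with 10 μM VHL-032 or 1 μM MG-132 before 12 h exposure. Lysates were immunoblotted for BCL-XL and β-actin. Band densities were normalised to β-actin. Mean ± SD of three independent experiments in triplicate.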

[12] = biological target: T1, BCL-XL; assay: BCL-XL protein levels in human platelets by western blotting; type: cell-based; conditions: 16 h treatment
In short: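 Platelets came from purchased human platelet-rich plasma in acid citrate buffer with 1 μM PGE1 and 0.2 units/mL apyrase (final). They were pelleted at 1200 g for 10 min, washed and resuspended in HEPES Tyrode's buffer with the same PGE1/apyrase. Platelets were treated with test compound for 16 h, then immunoblotted for BCL-XL.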

[13] = biological target: BCL-2 (Homo sapiens, UniProt P10415); assay: BCL-2 degradation by western blotting in MOLT-4 and RS4; type: cell-based; conditions: 16 h
[14] = system: NCI-H146 cells; assay: Cell viability assay in NCI-H146 cells; type: cell-based; conditions: BCL-2/BCL-XL dual-dependent cells
In short: (§2)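 Cells were seeded at 50,000/well in complete medium and dosed 30 min later at nine concentrations in triplicate. Viability was read by MTS after 48 h. Percentage viability was fitted by non-linear regression.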

[15] = system: NCI-H211 cells; assay: Cell viability assay in NCI-H211 cells; type: cell-based; conditions: BCL-2/BCL-XL dual-dependent cells
In short: as §2

[16] = biological target: T1, BCL-XL; assay: BCL-XL degradation in HEK 293T cells by immunoblotting; type: cell-based
In short: (§3)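 HEK 293T cells grown in DMEM with 10% FBS and 1% penicillin–streptomycin at 37 °C, 5% CO2, then treated with test compound. Lysates made with protease/phosphatase inhibitors, run on 4–20% Tris-glycine gels and transferred to PVDF. Blocked in 5% milk/TBS-Tween. Primary antibodies overnight at 4 °C, HRP secondary, ECL detection. Cleaved PARP probed as apoptosis marker.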

[17] = system: MCL-1; assay: MCL-1 levels in HEK 293T cells by immunoblotting; type: cell-based
In short: as §3

[18] = system: MOLT-4 cells; assay: Apoptosis induction in MOLT-4 cells; type: cell-based, human; conditions: caspase-3 mediated
In short: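 MOLT-4 cells were given test compound for 16 h, then immunoblotted for cleaved and full caspase-3, cleaved and full PARP, and β-actin. Separately, cells (5×10^4/well) were pretreated ±2 μM QVD for 4 h, then given 10 nM compound for 48 h. Read by immunoblot, or by Annexin-V–Alexa Fluor 647 (1:50) plus PI (10 μg/mL) staining for 30 min at room temperature in the dark, then flow cytometry.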

Row | SMILES | activity loss (IC50 change) after pre-treatment with VHL-032 [2] | formation of {BCL-2:compound:VCB} ternary complexes in live cells [5] | effect on BCL-2:Bim interaction [6] | formation of ternary complexes with BCL-XL and VCB [9] | formation of ternary complexes with BCL-2 and VCB [10] | BCL-XL degradation (in words) [11] | IC50 [2] | further results
1 | Cc1ncsc1-c1ccc([C@H](C)NC(=O)[C@@H]2C[C@@H](O)CN2C(=O)[C@@H](NC(=O)CCCCCC(=O)NCC2(C)CCC(c3ccc(Cl)cc3)=C(CN3CCN(c4ccc(C(=O)NS(=O)(=O)c5ccc(N[C@H](CCN6CCOCC6)CSc6ccccc6)c(S(=O)(=O)C(F)(F)F)c5)cc4)CC3)C2)C(C)(C)C)cc1 (stereo partly drawn) [PP2, N^1-((4’-Chloro-4-methyl-6-((4-(4-(((4-(((R)-4-morpholino-1-(phenylthio)butan-2-yl)amino)-3-((trifluoromethyl)sulfonyl)phenyl)sulfonyl)carbamoyl)phenyl)piperazin-1-yl)methyl)-2,3,4,5-tetrahydro-[1,1’-biphenyl]-4-yl)methyl)-N^7-((S)-1-((2S,4R)-4-hydroxy-2-(((S)-1-(4-(4-methylthiazol-5-yl)phenyl)ethyl)carbamoyl)pyrrolidin-1-yl)-3,3-dimethyl-1-oxobutan-2-yl)heptanediamide] |  |  |  |  |  |  | 234 ± 21.6 nM | 
2 | Cc1ncsc1-c1ccc([C@H](C)NC(=O)[C@@H]2C[C@@H](O)CN2C(=O)[C@@H](NC(=O)CCCCCCCCC(=O)NCC2(C)CCC(c3ccc(Cl)cc3)=C(CN3CCN(c4ccc(C(=O)NS(=O)(=O)c5ccc(N[C@H](CCN6CCOCC6)CSc6ccccc6)c(S(=O)(=O)C(F)(F)F)c5)cc4)CC3)C2)C(C)(C)C)cc1 (stereo partly drawn) [PP5, N^1-((4’-Chloro-4-methyl-6-((4-(4-(((4-(((R)-4-morpholino-1-(phenylthio)butan-2-yl)amino)-3-((trifluoromethyl)sulfonyl)phenyl)sulfonyl)carbamoyl)phenyl)piperazin-1-yl)methyl)-2,3,4,5-tetrahydro-[1,1’-biphenyl]-4-yl)methyl)-N^10-((S)-1-((2S,4R)-4-hydroxy-2-(((S)-1-(4-(4-methylthiazol-5-yl)phenyl)ethyl)carbamoyl)pyrrolidin-1-yl)-3,3-dimethyl-1-oxobutan-2-yl)decanediamide] |  | able to form |  |  |  |  |  | 
3 | Cc1ncsc1-c1ccc([C@H](C)NC(=O)[C@@H]2C[C@@H](O)CN2C(=O)[C@@H](NC(=O)CCCCCCCCC(=O)NC[C@]2(C)CCC(c3ccc(Cl)cc3)=C(CN3CCN(c4ccc(C(=O)NS(=O)(=O)c5ccc(N[C@H](CCN6CCOCC6)CSc6ccccc6)c(S(=O)(=O)C(F)(F)F)c5)cc4)CC3)C2)C(C)(C)C)cc1 [PZ703b, N^1-(((R)-4’-Chloro-4-methyl-6-((4-(4-(((4-(((R)-4-morpholino-1-(phenylthio)butan-2-yl)amino)-3-((trifluoromethyl)sulfonyl)phenyl)sulfonyl)carbamoyl)phenyl)piperazin-1-yl)methyl)-2,3,4,5-tetrahydro-[1,1’-biphenyl]-4-yl)methyl)-N^10-((S)-1-((2S,4R)-4-hydroxy-2-(((S)-1-(4-(4-methylthiazol-5-yl)phenyl)ethyl)carbamoyl)pyrrolidin-1-yl)-3,3-dimethyl-1-oxobutan-2-yl)decanediamide] |  | able to form | can inhibit BCL-2:Bim interaction | can form stable ternary complexes | can form stable ternary complexes | rapid and durable BCL-XL degradation |  | effect on BCL-XL protein levels in platelets [12]: did not cause significant changes; BCL-2 degradation (in words) [13]: did not observe significant BCL-2 degradation; killing of NCI-H146 cells [14]: efficiently kill; killing of NCI-H211 cells [15]: efficiently kill; BCL-XL degradation in HEK 293T cells [16]: effectively induce BCL-XL degradation; MCL-1 decrease in HEK 293T cells [17]: no MCL-1 decrease was observed; induction of apoptosis in MOLT-4 cells [18]: potently induced apoptosis

Second part, led by results:

Row | activity loss (IC50 change) after pre-treatment with VHL-032 [2] | formation of {BCL-2:compound:VCB} ternary complexes in live cells [5] | effect on BCL-2:Bim interaction [6] | formation of ternary complexes with BCL-XL and VCB [9] | formation of ternary complexes with BCL-2 and VCB [10] | BCL-XL degradation (in words) [11] | SMILES | IC50 [2] | further results
4 | no significant IC50 value changes | could not | minimal effect |  |  |  | Cc1ncsc1-c1ccc([C@H](C)NC(=O)[C@@H]2C[C@@H](O)CN2C(=O)[C@@H](NC(=O)CCCCCC(=O)N2CCN(CC[C@H](CSc3ccccc3)Nc3ccc(S(=O)(=O)NC(=O)c4ccc(N5CCN(CC6=C(c7ccc(Cl)cc7)CCC(C)(C)C6)CC5)cc4)cc3S(=O)(=O)C(F)(F)F)CC2)C(C)(C)C)cc1 [DT2216] | 212 ± 27.4 nM | IC50 [1]: 75.3 ± 9.1 nM; Kd ([3]; Kd BCL-XL w VHL, ternary binding, with GST-VCB): 2.18 ± 0.51 nM; Kd ([3]; Kd BCL-XL w/o VHL, binary binding, without VCB): 7.58 ± 0.62 nM; Kd ([4]; Kd BCL-2 w VHL, ternary binding, with GST-VCB): 1.46 ± 0.41 nM; Kd ([4]; Kd BCL-2 w/o VHL, binary binding, without VCB): 2.25 ± 0.33 nM; fold more potent than warhead ABT-263 against MOLT-4 [7]: 4 fold; selectivity for MOLT-4 over human platelets [8]: ~ 200 fold
5 | 2.6 fold | able to form |  | can form stable ternary complexes | can form stable ternary complexes |  | Cc1ncsc1-c1ccc([C@H](C)NC(=O)[C@@H]2C[C@@H](O)CN2C(=O)[C@@H](NC(=O)CCCCCCCCC(=O)NC[C@@]2(C)CCC(c3ccc(Cl)cc3)=C(CN3CCN(c4ccc(C(=O)NS(=O)(=O)c5ccc(N[C@H](CCN6CCOCC6)CSc6ccccc6)c(S(=O)(=O)C(F)(F)F)c5)cc4)CC3)C2)C(C)(C)C)cc1 [PZ703a, N^1-(((S)-4’-Chloro-4-methyl-6-((4-(4-(((4-(((R)-4-morpholino-1-(phenylthio)butan-2-yl)amino)-3-((trifluoromethyl)sulfonyl)phenyl)sulfonyl)carbamoyl)phenyl)piperazin-1-yl)methyl)-2,3,4,5-tetrahydro-[1,1’-biphenyl]-4-yl)methyl)-N^10-((S)-1-((2S,4R)-4-hydroxy-2-(((S)-1-(4-(4-methylthiazol-5-yl)phenyl)ethyl)carbamoyl)pyrrolidin-1-yl)-3,3-dimethyl-1-oxobutan-2-yl)decanediamide] |  | 
6 | no significant IC50 value changes | could not | minimal effect |  |  | did not induce BCL-XL degradation | Cc1ncsc1-c1ccc([C@H](C)NC(=O)[C@@H]2C[C@H](O)CN2C(=O)[C@@H](NC(=O)CCCCCCCCC(=O)NC[C@]2(C)CCC(c3ccc(Cl)cc3)=C(CN3CCN(c4ccc(C(=O)NS(=O)(=O)c5ccc(N[C@H](CCN6CCOCC6)CSc6ccccc6)c(S(=O)(=O)C(F)(F)F)c5)cc4)CC3)C2)C(C)(C)C)cc1 [PZ703b-NC] |  | 
